# Rows were chosen to be rich in hits. Some 1.9% of all compounds tested hit in one or more screens of this group.
# NS3 helicase inh: inhibitors of Hepatitis C virus NS3 helicase. inhibition, % at 10.9 µM. NS3 helicase DNA unwinding, Cy5 molecular beacon fluorescence. 290,000 compounds, 0.56% hits;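 active = inhibition above the mean of all tested compounds plus 3 SD, set per campaign, cut at about 35% in these data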;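 note: 0% = DMSO wells and 100% = thioflavine S control wells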
#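 Compound dosing – single dose, 10.9 µM nominal final, DMSO 0.8% final · System – NS3 helicase fragment of HCV · Buffer or medium – MOPS pH 6.5, MgCl2, DTT, Tween20, BSA · Signal – Cy5 beacon fluorescence read at start and 1 h · Also added – annealed dual-labelled DNA beacon duplex, ATP-started · Schedule – 1 h at 25 °C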
# DNA FID counter-1: displaces DNA intercalator in HCV helicase counter-screen | 290,000 compounds, 0.17% hits | inhibition, % at 7.9 µM | DNA fluorescent intercalator displacement, fluorescence | AID 1845;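 note: 0% = vehicle and 100% = reference compound; higher means more ethidium bromide displaced from hairpin DNA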
# VIM-2 inh: inhibitors of Pseudomonas aeruginosa VIM-2 metallo-beta-lactamase; inhibition, % at 5.6 µM; purified VIM-2, nitrocefin hydrolysis, epi-absorbance fluorescence; 290,000 compounds, 0.89% hits;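 active = inhibition above the mean of all tested compounds plus 3 SD, cutoff set per screening run, cut at about 7.5% in these data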;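 note: red hydrolysis product quenches plate fluorescence so inhibitors raise well fluorescence; 0% = enzyme with DMSO and 100% = DMSO without enzyme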
# IMP-1 inhibitor: blocks Pseudomonas aeruginosa IMP-1 metallo-beta-lactamase; purified IMP-1, nitrocefin hydrolysis, epi-absorbance fluorescence; inhibition, % at 5.6 µM; 290,000 compounds, 0.45% hits; AID 1556;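 active = inhibition above the mean plus 3 SD of all compounds in the same screening run, cut at about 4.5% in these data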;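 note: 0% = IMP-1 with DMSO and 100% = DMSO wells lacking enzyme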
#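 System – purified recombinant IMP-1 beta-lactamase · Input – IMP-1 dispensed at 0.2 nM · Timing – 15 min preincubation plus 25 min reaction at 25 °C · Signal – Epi-absorbance fluorescence, 480 nm excitation, 530 nm emission · Measure – percent IMP-1 inhibition derived from blank-referenced optical density · Controls – Enzyme-plus-DMSO low control, enzyme-free DMSO high control · Replication – singlicate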
# NS3 hel confirm: HCV NS3 helicase inhibition, confirmation assay. shares compounds with NS3 helicase inh. NS3 helicase DNA unwinding, Cy5 molecular beacon fluorescence. inhibition, % at 10.9 µM. 1,600 compounds, 31% hits;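 active = inhibition above the mean of all tested compounds plus 3 SD, cutoff set per campaign, cut at about 36% in these data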
# DNA FID counter-2: displaces DNA intercalator in HCV helicase counter-screen; 1,600 compounds, 4% hits; inhibition, % at 7.9 µM; DNA fluorescent intercalator displacement, fluorescence; AID 1945; shares compounds with NS3 helicase inh;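 note: 0% = vehicle and 100% = reference compound; higher means more displacement of ethidium bromide from the DNA hairpin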
# An asterisk follows results filed as active; i = inactive; . = not tested or not shown. Cut-off read from the data, not from the text of the source, unless noted: active = inhibition above about 37%; inactive = the rest.
SMILES,NS3 helicase inh,DNA FID counter-1,VIM-2 inh,IMP-1 inhibitor,NS3 hel confirm,DNA FID counter-2
O=C(CCCN1C(=O)/C(=C\c2cccs2)SC1=S)Nc1ccc(O)cc1,-10.3,-9.0,-1.6,-2.0,.,.
COCCCn1c(=O)/c(=C\c2ccccc2OC(C)C)s/c1=C(/C#N)C(=O)Nc1ccc(C(=O)O)cc1,50.4*,-20.2,0.7,-1.1,58.4*,-30.6
Nc1cc([N+](=O)[O-])ccc1O,44.2*,-7.3,-0.3,-3.4,2.2,17.3
Cc1ccc(CC2C(=O)N(c3ccc(C)cc3)C(=O)C2C)cc1 (configuration not stated),-7.4,-18.3,-4.3,-2.8,.,.
Cc1ccc(/C=N/NC(=O)Cc2ccc(Cl)cc2)s1,4.8,-21.2,0.6,1.5,.,.
CCCc1nc2ccc(N)cc2c(=O)n1Cc1ccccc1Cl,-8.4,-4.7,-1.7,0.7,.,.
O=C(CNS(=O)(=O)c1ccccc1)N1CCN(Cc2ccccc2)CC1,1.9,-13.7,-1.5,-3.0,.,.
CCOc1ncccc1C(=O)OCc1cc(=O)oc2c(C)c(C)ccc12,7.2,-20.0,-0.5,-1.4,.,.
CCCn1c(SCC(=O)N2CCCCC2)nc2c1c(=O)n(C)c(=O)n2C,-0.8,-21.6,1.4,-0.5,.,.
O=C1CNC(=S)N1CCc1ccc(O)c(O)c1,16.0,-6.0,-2.2,-4.9,.,.
CC(=O)Nc1ccc(N2CCc3c(C)c(C#N)c4nc5ccccc5n4c32)cc1,-15.4,-1.6,1.8,-1.9,.,.
CCOC(=O)c1c(NC(=O)C2C3C=CC(C3)C2C(=O)O)sc2c1CCC(C)C2 (configuration not stated),36.9*,-30.3,-2.9,-2.5,75.4*,-30.6
Cc1ccc(CC(=O)O/N=C(\N)Cc2ccc([N+](=O)[O-])cc2)cc1,37.7*,-3.9,-1.8,-2.3,-5.5,1.8
O=C(NN=C1CCN(Cc2ccccc2)CC1)c1cc2ccccc2cc1O,39.2*,-10.3,0.8,-1.8,28.8,-11.8
S=c1nc(-c2ccccc2)[nH]n1-c1ccccc1,5.1,2.3,-3.1,-2.3,.,.
O=C(O)CC1SC(=O)N(CC(=O)c2ccccc2)C1=O (configuration not stated),2.0,-0.1,-2.3,-2.9,.,.
Cc1cc(=O)n2c3ccccc3n(CC(O)CN3CCC(C)CC3)c2c1C#N (configuration not stated),6.7,13.3,4.5,1.2,.,.
O=C(COC(=O)/C=C/c1ccco1)Nc1cccc([N+](=O)[O-])c1,38.1*,-8.8,-0.7,0.3,-18.3,-4.8
O=C1c2ccccc2NC2(CCCCC2)N1N=C1CCCCC1,49.0*,-1.7,-1.0,-1.0,-7.5,-2.6
O=C(O)/C(CC(=O)c1ccc(Cl)cc1)=N/Nc1ccc([N+](=O)[O-])cc1[N+](=O)[O-],37.6*,29.9,-2.6,-1.9,52.4*,55.5*
O=S(=O)([N-]c1nc2ccccc2nc1-n1cc[n+](Cc2ccccc2)c1)c1ccc(Cl)cc1,36.8*,-9.4,-0.4,-2.0,-2.0,-32.8
Cc1ccccc1C(=O)Nc1cccc(-c2ccc3nncn3n2)c1,-5.4,-14.8,1.4,-2.1,.,.
CC(C(=O)Nc1ccc(C(=O)O)c(O)c1)N1C(=O)/C(=C\c2ccco2)SC1=S (configuration not stated),24.3,-14.1,-1.8,4.0,.,.
Cc1cccc2nc(-c3ccco3)c(Nc3ccc4c(c3)OCO4)n12,40.3*,-29.9,-2.2,-3.3,8.8,2.7
C/C(=N\NC(=O)c1cc2ccccc2cc1O)c1ccc(C)o1,46.8*,-21.0,-1.4,-1.1,9.9,-8.9
SMILES,NS3 helicase inh,DNA FID counter-1,VIM-2 inh,IMP-1 inhibitor,NS3 hel confirm,DNA FID counter-2
Cc1nc(NCCOc2ccccc2)sc1C(=O)Nc1ccccc1,-1.6,-24.1,-4.1,-3.5,.,.
O=c1cc2oc3cc(O)c(O)cc3c(-c3ccccc3O)c-2cc1O,51.4*,-67.7,3.9,2.1,101.9*,-76.1
O=C1CCCC2=C1C(c1ccco1)Nc1ccc3ccccc3c12 (configuration not stated),41.2*,-6.5,7.0,-0.1,35.6,-6.4
O=C(O)CCCNc1cc(N2CCN(C(=O)c3ccco3)CC2)c2noc3c2c1C(=O)c1ccccc1-3,37.0*,-50.0,3.8,8.2*,72.4*,-25.6
CCOC(=O)Nc1ccc2c(c1)N(C(=O)CCN(CC)CC)c1ccccc1S2=O (configuration not stated),3.5,-2.8,-0.3,-0.6,.,.
O=C(NN=C1CCN(Cc2ccccc2)CC1)c1ccccc1O,8.5,-3.5,-3.9,-2.8,.,.
CCOc1cccc(-c2nnc3sc(-c4cc(OC)c(OC)c(OC)c4)nn23)c1,-2.6,0.2,-1.5,-4.2,.,.
Cn1nc(-c2ccc(N3CCCCC3)c(NC(=O)c3ccco3)c2)c2ccccc2c1=O,-0.5,-5.6,-2.8,-5.0,.,.
C/C(=N\NC(N)=O)c1ccc(-n2ccnc2)cc1,-5.5,-1.1,2.1,-0.9,.,.
Clc1cccc(-c2sc(Nc3ccccc3)n[n+]2-c2ccccc2)c1Cl,69.4*,-10.1,-2.8,-2.1,9.3,19.9
Cc1c2c(=O)n(-c3nc4ccccc4s3)nc-2cc(O)n1Cc1ccccc1,48.3*,-19.2,-1.0,-0.6,46.5*,11.6
CN(Cc1cccs1)C(=O)/C=C/c1ccccc1[N+](=O)[O-],60.9*,-1.6,-0.6,-3.4,-9.5,9.4
Cc1ccc(C)c2[nH]c(=O)c(C(c3nnnn3Cc3ccco3)N3CCc4ccccc4C3)cc12 (configuration not stated),39.0*,-15.2,-1.1,-1.3,3.8,-8.1
O=C1CSC(=S)N1/N=C/c1ccc(Cl)c([N+](=O)[O-])c1,44.1*,-1.9,2.8,1.4,50.8*,7.8
Cc1ccc(C2C(C#N)=C(N)SC(N)=C2C#N)c(C)c1,36.5*,1.6,-1.9,4.5,-15.4,6.4
CC(=O)c1cccc(NS(=O)(=O)c2ccc(C(=O)Nc3ccccc3)cc2)c1,41.6*,-23.7,-1.3,-0.1,-18.1,-1.9
Cc1ccc([N+](=O)[O-])cc1N,1.7,-5.3,-2.9,-2.8,.,.
CSc1ccc(/C=N/Nc2cccc(C(=O)O)c2)cc1,38.0*,-10.7,-1.2,-2.4,76.3*,-5.2
O=C(CCC(=O)N(CC(=O)NC1CCCC1)Cc1ccc(F)cc1)Nc1nccs1,-17.9,-31.8,-4.2,-2.8,.,.
O=C(NCCCn1ccnc1)/C(=C\c1ccc(Br)cc1)NC(=O)c1ccccc1F,-15.0,5.8,0.2,-1.2,.,.
COCCOC(=O)C1=C(C)NC(=O)NC1c1ccc(-c2cc(Cl)ccc2Cl)o1 (configuration not stated),42.9*,-46.9,-4.1,0.6,-19.6,-19.4
CCCCNC(=S)Nc1ccc2nc(N3CCN(CC)CC3)cc(C)c2c1,-68.9,21.8,0.1,-3.1,.,.
COc1ccc(C(=O)NC(C)c2nnc(SCC(=O)NC3CCCC3)n2C)cc1 (configuration not stated),13.0,-13.6,-5.2,-3.2,.,.

# Screening data (PubChem)
